{"source": "ChEMBL document CHEMBL2396613", "about": "“Anti-leishmanial evaluation of C2-aryl quinolines: mechanistic insight on bioenergetics and sterol biosynthetic pathway of Leishmania braziliensis” (Bioorg Med Chem, 2013)", "key": {"Leishmania braziliensis [1]": {"system": "Leishmania braziliensis", "assay": "Antileishmanial activity against promastigotes of Leishmania (V.) braziliensis MHOM/CO/87/UA301 after 96 hrs by MTT assay", "format": "functional, organism-based", "settings": "MHOM/CO/87/UA301, 96 h"}, "Leishmania braziliensis [2]": {"system": "Leishmania braziliensis", "assay": "Induction of acidocalcisomes alkalinization in Leishmania (V.) braziliensis MHOM/CO/87/UA301 at 1 uM up to 1400 seconds using acridine orange staining", "format": "functional, organism-based"}, "[3]": {"assay": "Cytotoxicity against mouse BMDM after 96 hrs by MTT assay", "how_it_was_run": "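Host-cell MTT test on mouse bone-marrow-derived macrophages (L-929 conditioned medium): 5000 cells/well were exposed to 100, 200 and 300 μM. MTT was added, cells were lysed with acidic isopropanol and read at 570 nm.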"}, "Leishmania braziliensis [4]": {"system": "Leishmania braziliensis", "assay": "Effect on sterol biosynthesis in Leishmania (V.) braziliensis MHOM/CO/87/UA301 assessed as exogenous cholesterol level at 6 uM (reference value: 13.6 +/- 0.51%)"}, "Leishmania braziliensis [5]": {"system": "Leishmania braziliensis", "assay": "Antileishmanial activity against amastigotes of Leishmania (V.) braziliensis MHOM/CO/87/UA301 infected in BMDM assessed as reduction of intracellular amastigotes after 96 hrs by Giemsa staining", "format": "functional, organism-based", "settings": "MHOM/CO/87/UA301, BMDM", "how_it_was_run": "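Mouse bone-marrow macrophages, differentiated in L-929 conditioned medium, were mixed 1:10 with promastigotes in DMEM + 10% FBS. Co-cultures sat on glass coverslips for 18 h at 37 °C, 5% CO2. Medium was then replaced with compound-containing medium for 96 h. Cells were Giemsa-stained and counted. EC50 was based on the number of amastigotes per macrophage; triplicate.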"}, "[6]": {"assay": "Cytotoxicity against mouse BMDM at 20 to 100 uM after 96 hrs by MTT assay"}, "Leishmania braziliensis [7]": {"system": "Leishmania braziliensis", "assay": "Effect on sterol biosynthesis in Leishmania (V.) braziliensis MHOM/CO/87/UA301 assessed as endogenous squalene level at 6 uM (reference value: 22.7 +/- 0.12%)"}, "Leishmania braziliensis [8]": {"system": "Leishmania braziliensis", "assay": "Effect on sterol biosynthesis in Leishmania (V.) braziliensis MHOM/CO/87/UA301 assessed as endogenous 14-desmethyl 5-dehydroepisterol level at 6 uM (reference value: 63.7 +/- 1.02%)"}, "Leishmania braziliensis [9]": {"system": "Leishmania braziliensis", "assay": "Induction of acidocalcisomes alkalinization in Leishmania (V.) braziliensis MHOM/CO/87/UA301 at 6 uM up to 1200 seconds using acridine orange staining", "format": "functional, organism-based", "how_it_was_run": "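Promastigotes (10⁹ cells/mL), washed twice in KCl/Tris buffer, were loaded with 2 μM acridine orange for 5 min at 29 °C. Fluorescence (ex 488, em 530 nm) was recorded in a stirred cuvette at 29 °C.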"}, "Leishmania braziliensis [10]": {"system": "Leishmania braziliensis", "assay": "Reduction of mitochondrial membrane potential in Leishmania (V.) braziliensis MHOM/CO/87/UA301 assessed as increase in fluorescence at 6 uM up to 1400 seconds using rhodamine 123 by spectrofluorimeter analysis", "format": "functional, organism-based", "how_it_was_run": "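Fluorescence (ex 488, em 530 nm) was followed in a spectrofluorimeter at 29 °C under continuous agitation. FCCP served as protonophore comparator.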"}}, "note": "Calls of active or inactive are those of the source. No cut-off for these calls is given here.", "data": [{"smiles": "c1ccc2nc(-c3ccc4c(c3)OCO4)ccc2c1", "values": [{"measurement": "IC50", "setting": "Leishmania braziliensis [1]", "value": "≥ 50", "unit": "µM"}]}, {"smiles": "CO[C@@H]1C[C@@H](C[C@H]2CC[C@H](C)[C@H]([C@@H](C)C(=O)O)O2)O[C@]2(O[C@](C)([C@H]3CC[C@@](C)([C@@H]4O[C@@H]([C@H]5O[C@@](O)(CO)[C@H](C)C[C@@H]5C)C[C@@H]4C)O3)C[C@H]2C)[C@@H]1C", "values": [{"measurement": "Activity", "setting": "Leishmania braziliensis [2]", "value": "Active"}]}, {"smiles": "Cc1cc(C)c2ccc(-c3ccc4c(c3)OCO4)nc2c1", "values": [{"measurement": "IC50", "setting": "Leishmania braziliensis [1]", "value": "≥ 50", "unit": "µM"}]}, {"smiles": "CCN(CC)CCCCCCNc1cc(OC)cc2c(C)ccnc12", "note": "[SITAMAQUINE]", "values": [{"measurement": "IC50", "setting": "[3]", "value": "≤ 100", "unit": "µM"}, {"measurement": "IC50", "setting": "Leishmania braziliensis [1]", "value": "≤ 50", "unit": "µM"}]}, {"smiles": "COc1ccc2nc(-c3ccc4c(c3)OCO4)ccc2c1", "values": [{"measurement": "IC50", "setting": "Leishmania braziliensis [1]", "value": "≥ 50", "unit": "µM"}]}, {"smiles": "Cc1cc(C)c2ccc(-c3ccccc3)nc2c1", "values": [{"measurement": "IC50", "setting": "[3]", "value": "≤ 100", "unit": "µM"}, {"measurement": "IC50", "setting": "Leishmania braziliensis [1]", "value": "≤ 50", "unit": "µM"}]}, {"smiles": "CCc1ccc2nc(-c3ccc4c(c3)OCO4)ccc2c1", "values": [{"measurement": "IC50", "setting": "Leishmania braziliensis [1]", "value": "≥ 50", "unit": "µM"}]}, {"smiles": "CCc1ccc2nc(-c3ccccc3)ccc2c1", "values": [{"measurement": "mass % of sterol at 6 µM", "setting": "Leishmania braziliensis [4]", "value": 12.3, "unit": "%"}, {"measurement": "EC50", "setting": "Leishmania braziliensis [5]", "value": 20, "unit": "µM"}, {"measurement": "Activity", "setting": "[6]", "value": "Non-toxic"}, {"measurement": "mass % of sterol at 6 µM", "setting": "Leishmania braziliensis [7]", "value": 64.3, "unit": "%"}, {"measurement": "mass % of sterol at 6 µM", "setting": "Leishmania braziliensis [8]", "value": 23.4, "unit": "%"}, {"measurement": "Activity", "setting": "Leishmania braziliensis [9]", "value": "Active"}, {"measurement": "IC50", "setting": "[3]", "value": "≥ 200", "unit": "µM"}, {"measurement": "Activity", "setting": "Leishmania braziliensis [10]", "value": "Active"}, {"measurement": "IC50", "setting": "Leishmania braziliensis [1]", "value": "≤ 50", "unit": "µM"}]}, {"smiles": "Cc1ccc2nc(-c3ccc4c(c3)OCO4)ccc2c1", "values": [{"measurement": "IC50", "setting": "Leishmania braziliensis [1]", "value": "≥ 50", "unit": "µM"}]}, {"smiles": "CCCCCCCCCCCCCCCCOP(=O)([O-])OCC[N+](C)(C)C", "note": "[MILTEFOSINE]", "values": [{"measurement": "IC50", "setting": "[3]", "value": "≥ 200", "unit": "µM"}, {"measurement": "IC50", "setting": "Leishmania braziliensis [1]", "value": "≤ 50", "unit": "µM"}]}]}
